From ChEMBL document CHEMBL3853270, “Influence of Birch Bark Triterpenes on Keratinocytes and Fibroblasts from Diabetic and Nondiabetic Donors” (2016)
Activity calls are given as the source filed them. No cut-off for these calls is given here.

Assays:
Assay type in all cases: functional
Fibroblast [1] = assay: Effect on chemokines related gene expression in diabetic adult human primary fibroblasts assessed as IL8 mRNA levels at 1.96 uM after 6 hrs by qPCR analysis
Keratinocyte [2] = assay: Effect on chemokines related gene expression in non-diabetic young human primary keratinocytes assessed as IL8 mRNA levels at 1.96 uM after 6 hrs by qPCR analysis
Outline: (§1)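 Primary human keratinocytes (nondiabetic young or adult, diabetic adult donors) were exposed to compound for 6 h, with 0.1% DMSO as solvent control. Total RNA came from 400 000 cells per sample and was assayed on a Fluidigm Biomark high-throughput qPCR chip. Results are fold change vs solvent control, from 2−4 independent experiments on two donors per group, with SD. Groups were compared by one-way ANOVA with Bonferroni post-test.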

Keratinocyte [3] = assay: Effect on growth factor related gene expression in diabetic adult human primary keratinocytes assessed as GDF15 mRNA levels at 1.96 uM after 6 hrs by qPCR analysis; outline: as §1
Fibroblast [4] = assay: Effect on transcription factor related gene expression in non-diabetic adult human primary fibroblasts assessed as JUN mRNA levels at 9.81 uM after 6 hrs by qPCR analysis
Fibroblast [5] = assay: Effect on chemokines related gene expression in non-diabetic adult human primary fibroblasts assessed as CCL2 mRNA levels at 9.81 uM after 6 hrs by qPCR analysis
Fibroblast [6] = assay: Effect on adhesion molecules related gene expression in diabetic adult human primary fibroblasts assessed as VCAM1 mRNA levels at 1.96 uM after 6 hrs by qPCR analysis
Outline: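 Dermal fibroblasts from nondiabetic adult and diabetic adult donors, exposed for 6 h at 1.96 or 9.81 μM. ICAM-1 and VCAM-1 mRNA measured by standard qRT-PCR, n = 3. Fold change versus 0.1% DMSO control, SD, one-way ANOVA with Bonferroni post-test.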

Fibroblast [7] = assay: Effect on antiinflammatory related gene expression in diabetic adult human primary fibroblasts assessed as SOCS3 mRNA levels at 1.96 uM after 6 hrs by qPCR analysis
Outline: (§2)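 Primary dermal fibroblasts from one nondiabetic young, one nondiabetic adult and one diabetic adult donor; 320 000 cells per sample, 6 h at 1.96 or 9.81 μM. RNA measured on a high-throughput qPCR chip. Fold change versus 0.1% DMSO control, four independent experiments, SD, one-way ANOVA with Bonferroni post-test.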

Keratinocyte [8] = assay: Effect on pro-inflammatory related gene expression in diabetic adult human primary keratinocytes assessed as PTGS2 mRNA levels at 1.96 uM after 6 hrs by qPCR analysis
Fibroblast [9] = assay: Effect on actin cytoskeleton in human diabetic primary fibroblasts assessed as formation of thin elongated cellular body at 10 nM after 2 hrs by rhodamine phalloidin-staining based fluorescence microscopic analysis
Outline: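 Subconfluent cells on glass coverslips, collagen type I coated for fibroblasts; keratinocytes starved 2 days before stimulation. Exposure 2 h, then rhodamine-phalloidin staining (1:25 in PBS) and fluorescence microscopy. Controls were DMSO as solvent and PDGF (fibroblasts) or CNF1 (keratinocytes). Where used, p38-MAPK inhibitor LN 950 (100 nM) was added 30 min beforehand.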

Keratinocyte [10] = assay: Effect on ECM related gene expression in non-diabetic adult human primary keratinocytes assessed as FBN1 mRNA levels at 1.96 uM after 6 hrs by qPCR analysis
Outline: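 Primary keratinocytes from nondiabetic young and adult and diabetic adult donors; 400 000 cells per sample, 6 h exposure at 1.96 or 9.81 μM. RNA extracted and read on a high-throughput qPCR chip. Results are fold change versus 0.1% DMSO solvent control from 5−7 independent experiments over two donors per group, SD, one-way ANOVA with Bonferroni post-test.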

[11] = Effect on wound healing activity in diabetic adult human primary keratinocytes assessed as upregulation of TNFalpha protein levels at 1.96 uM after 24 hrs by bead-based suspension array analysis; settings: Keratinocyte
Keratinocyte [12] = assay: Effect on cellular connection related gene expression in non-diabetic young human primary keratinocytes assessed as GJB2 mRNA levels at 1.96 uM after 6 hrs by qPCR analysis
Keratinocyte [13] = assay: Effect on pro-inflammatory related gene expression in non-diabetic adult human primary keratinocytes assessed as PTGS2 mRNA levels at 1.96 uM after 6 hrs by qPCR analysis
Fibroblast [14] = assay: Effect on chemokines related gene expression in non-diabetic adult human primary fibroblasts assessed as IL8 mRNA levels at 9.81 uM after 6 hrs by qPCR analysis
Keratinocyte [15] = assay: Effect on pro-inflammatory related gene expression in non-diabetic young human primary keratinocytes assessed as TNF mRNA levels at 9.81 uM after 6 hrs by qPCR analysis
Fibroblast [16] = assay: Effect on pro-inflammatory related gene expression in diabetic adult human primary fibroblasts assessed as IL1B mRNA levels at 1.96 uM after 6 hrs by qPCR analysis
Outline: (§3)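 Primary human dermal fibroblasts (young or adult nondiabetic, adult diabetic donor) were treated for 6 h against a 0.1% DMSO solvent control. RNA from 320 000 cells per sample was measured by Fluidigm Biomark high-throughput qPCR. Values are fold change relative to solvent control, from four independent experiments, with SD. One-way ANOVA with Bonferroni post-test was applied.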

Fibroblast [17] = assay: Effect on MMP1 mRNA expression levels in non-diabetic adult human primary fibroblasts at 9.81 uM after 6 hrs by qPCR analysis; outline: as §2
Fibroblast [18] = assay: Effect on antioxidant related gene expression in diabetic adult human primary fibroblasts assessed as NFE2L2 mRNA levels at 1.96 uM after 6 hrs by qPCR analysis
Fibroblast [19] = assay: Effect on MMP1 mRNA expression levels in non-diabetic young human primary fibroblasts at 9.81 uM after 6 hrs by qPCR analysis; outline: as §2
Fibroblast [20] = assay: Effect on growth factor related gene expression in non-diabetic young human primary fibroblasts assessed as VEGFA mRNA levels at 9.81 uM after 6 hrs by qPCR analysis; outline: as §3
Fibroblast [21] = assay: Effect on MMP1 mRNA expression levels in non-diabetic adult human primary fibroblasts at 1.96 uM after 6 hrs by qPCR analysis; outline: as §2
Fibroblast [22] = assay: Effect on antiinflammatory related gene expression in diabetic adult human primary fibroblasts assessed as NFKBIA mRNA levels at 1.96 uM after 6 hrs by qPCR analysis; outline: as §2
Keratinocyte [23] = assay: Effect on antioxidant related gene expression in diabetic adult human primary keratinocytes assessed as SOD2 mRNA levels at 1.96 uM after 6 hrs by qPCR analysis
[24] = Effect on wound healing activity in diabetic adult human primary fibroblasts assessed as upregulation of soluble VCAM1 protein levels at 1.96 uM after 24 hrs by bead-based suspension array analysis; settings: Fibroblast
[25] = Effect on wound healing activity in diabetic adult human primary fibroblasts assessed as upregulation of MIF protein levels at 1.96 uM after 24 hrs by bead-based suspension array analysis; settings: Fibroblast
Fibroblast [26] = assay: Effect on growth factor related gene expression in diabetic adult human primary fibroblasts assessed as GDF15 mRNA levels at 1.96 uM after 6 hrs by qPCR analysis; outline: as §3
Fibroblast [27] = assay: Effect on pro-inflammatory related gene expression in diabetic adult human primary fibroblasts assessed as IL6 mRNA levels at 1.96 uM after 6 hrs by qPCR analysis; outline: as §3
Fibroblast [28] = assay: Effect on antioxidant related gene expression in diabetic adult human primary fibroblasts assessed as NFE2L2 mRNA levels at 9.81 uM after 6 hrs by qPCR analysis

Structure (SMILES): C=C(C)[C@@H]1CC[C@]2(CO)CC[C@]3(C)[C@H](CC[C@@H]4[C@@]5(C)CC[C@H](O)C(C)(C)[C@@H]5CC[C@]43C)[C@@H]12 [BETULIN]
- fold change (FC) (Fibroblast [1]): 10.8
- fold change (FC) (Keratinocyte [2]): 9.7
- fold change (FC) (Keratinocyte [3]): 1.4
- fold change (FC) (Fibroblast [4]): 3.1
- fold change (FC) (Fibroblast [5]): 197
- fold change (FC) (Fibroblast [6]): 3.3
- fold change (FC) (Fibroblast [7]): 2
- fold change (FC) (Keratinocyte [8]): 1.3
- Activity (Fibroblast [9]): Active
- fold change (FC) (Keratinocyte [10]): 0.9
- Activity [11]: Active
- fold change (FC) (Keratinocyte [12]): 0.8
- fold change (FC) (Keratinocyte [13]): 1
- fold change (FC) (Fibroblast [14]): 991
- fold change (FC) (Keratinocyte [15]): 6
- fold change (FC) (Fibroblast [16]): 7.6
- fold change (FC) (Fibroblast [17]): 2.3
- fold change (FC) (Fibroblast [18]): 1.8
- fold change (FC) (Fibroblast [19]): 1
- fold change (FC) (Fibroblast [20]): 2
- fold change (FC) (Fibroblast [21]): 2.1
- fold change (FC) (Fibroblast [22]): 3.1
- fold change (FC) (Keratinocyte [23]): 1.1
- Activity [24]: Active
- Activity [25]: Active
- fold change (FC) (Fibroblast [26]): 2.4
- fold change (FC) (Fibroblast [27]): 14.9
- fold change (FC) (Fibroblast [28]): 1.5
